Data as given in publication PMC3667888 (Channels, 2013).
Where a chain is given by its changes, count along the chain named.

Columns and labels:
Type in all cases: cell-based
[1] = molecular target: T1, Kv4.2 G314F mutant channels (co-injected with KChIP1b) (Rattus norvegicus, UniProt Q63881, G314F); experiment: Two-electrode voltage clamp, G314F mutant Kv4.2/KChIP1b in Xenopus oocytes; conditions: read-out: inhibition of the peak K+ current
T1 sequence (Q63881 1-630 G314F): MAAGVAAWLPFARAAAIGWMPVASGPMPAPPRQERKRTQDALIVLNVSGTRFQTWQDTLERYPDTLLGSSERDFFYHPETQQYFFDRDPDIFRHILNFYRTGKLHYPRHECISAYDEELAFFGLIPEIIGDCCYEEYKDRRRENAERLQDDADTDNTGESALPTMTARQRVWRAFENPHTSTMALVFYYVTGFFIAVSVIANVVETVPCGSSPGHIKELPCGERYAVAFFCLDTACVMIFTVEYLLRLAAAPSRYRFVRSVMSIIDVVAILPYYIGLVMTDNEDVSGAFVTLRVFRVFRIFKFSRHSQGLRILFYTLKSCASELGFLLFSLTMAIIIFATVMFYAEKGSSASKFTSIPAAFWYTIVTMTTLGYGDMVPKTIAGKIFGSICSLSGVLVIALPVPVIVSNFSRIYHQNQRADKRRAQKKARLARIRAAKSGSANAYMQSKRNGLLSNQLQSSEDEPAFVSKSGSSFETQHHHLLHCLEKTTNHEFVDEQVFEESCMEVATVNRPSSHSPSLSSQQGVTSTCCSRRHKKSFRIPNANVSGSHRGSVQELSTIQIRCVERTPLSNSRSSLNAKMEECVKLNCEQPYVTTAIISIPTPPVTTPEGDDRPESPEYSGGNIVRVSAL
Procedure, shortened: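 Rat Kv4.2 (WT or QuikChange mutant) RNA co-injected equimolar with KChIP1b, 5–10 ng/oocyte, into Xenopus oocytes held 1–5 d at 17–19 °C. Two-electrode voltage clamp at room temperature in perfused Na/K methanesulfonate HEPES saline, pH 7.4–7.5, with P/−4 or P/−6 leak subtraction. Peak current at +40 mV (from −90 mV) after 10 min of 10 μM AA is expressed relative to pre-AA current. Mean ± SE, n = cells.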

[2] = molecular target: T2, Kv4.2 K318E mutant channels (co-injected with KChIP1b) (Rattus norvegicus, UniProt Q63881, K318E); experiment: Two-electrode voltage clamp, K318E mutant Kv4.2/KChIP1b in Xenopus oocytes; conditions: 10 µM AA
T2 sequence (Q63881 1-630 K318E): T1 sequence (Q63881 1-630 G314F) with F314G, K318E
Procedure, shortened: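 Xenopus oocytes co-expressing rat Kv4.2 (WT or mutant) with equimolar KChIP1b were recorded by two-electrode voltage clamp at room temperature. Peak conductance was calculated as G = I/(Vm − Vh), with Vh = −100 mV, and normalized to each cell's Gmax. It was plotted against step potential without and with 10 μM AA and fit to a first-order Boltzmann function to give V1/2 and slope.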

[3] = molecular target: T3, Kv4.2 R311Q mutant channels (co-injected with KChIP1b) (Rattus norvegicus, UniProt Q63881, R311Q); experiment: Two-electrode voltage clamp, R311Q mutant Kv4.2/KChIP1b in Xenopus oocytes; conditions: 10 µM AA, 10 min
T3 sequence (Q63881 1-630 R311Q): T1 sequence (Q63881 1-630 G314F) with R311Q, F314G

inhibition at 10 µM [1]: 22% | V1/2 of conductance-voltage curve with AA [2]: −25.2 mV | shift in V1/2 in the presence of AA [2]: +5 mV | slope factor (k) of Boltzmann fit with AA [2]: 7.1
SMILES: CCCCC/C=C\C/C=C\C/C=C\C/C=C\CCCC(=O)O [AA, arachidonic acid]
inhibition of peak K+ current by AA, effect of mutation ([2]; 10 min): did not impair the inhibition of current by AA | inhibition of peak K+ current by AA, effect of mutation [3]: did not significantly disrupt the inhibitory effects of AA
